Assay [1] concerns Rattus norvegicus. The assay can be described thus: Antiarthritic activity in Wistar rat type-2 collagen-induced arthritis model assessed as reduction in cartilage space narrowing at 0.6 to 15 mg/kg, ig via gavage administered 10 consecutive days starting from day 20 post type-2 collagen injection by X-ray method. In kind it is functional, organism-based. In a few lines:
(§1)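 CIA in male Wistar rats (chicken CII emulsion, two intradermal injections 7 d apart); daily gavage for 10 d from day 20. After treatment, hind limbs X-rayed. Left hind paw joints fixed in 10% formalin, decalcified in 10% EDTA for 28 d at 4 °C, paraffin-embedded, sectioned at 5 μm, H&E-stained and examined by light microscopy at 100×.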

The test system of assay [2] is Rattus norvegicus. As to the kind of experiment: Antiarthritic activity in ig dosed Lewis rat Freund's adjuvant-induced arthritis model assessed as reduction in mechanical allodynia in ipsilateral hind paw administered through gavage pretreated for 1 hr followed by adjuvant challenge and subsequent treatment for 9 days measured alternate days up to 24 days post dose. In kind it is functional, organism-based. The procedure, abridged:
(§2)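 Lewis rats with CFA-induced arthritis (0.1 mL intradermal, right hind paw), gavaged 1 h before induction and daily for 9 d. Mechanical withdrawal threshold measured 1 h after dosing. Rats habituated 30 min in individual cubicles; von Frey filament applied upward to the centre of each hind paw until withdrawal, maximum 55 g. Repeated twice at 10 min intervals; ipsilateral and contralateral paws recorded separately. n = 10; two-way ANOVA.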

Assay [3] concerns Rattus norvegicus. As to the kind of experiment: Antiarthritic activity in Lewis rat Freund's adjuvant-induced arthritis model assessed as reduction in arthritis index score at 3 mg/kg, ig administered through gavage pretreated for 1 hr followed by adjuvant challenge subsequent treatment for 9 days measured alternate days up to 24 days post dose. In kind it is functional, organism-based. The procedure, abridged: (§3)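 Female Lewis rats (8 weeks old) given a single intradermal injection of 0.1 mL CFA (heat-killed M. tuberculosis in paraffin oil) into the right hind paw. Gavage dosing in sterile saline 1 h before induction and daily for 9 d. Arthritis index scored (the paper reports the 18 d reading). n = 10 per group; Kruskal−Wallis with Dunn's test.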

For assay [4], the system named is Rattus norvegicus. As to the kind of experiment: Antiarthritic activity in Lewis rat Freund's adjuvant-induced arthritis model assessed as change in liver weight at 0.6 to 15 mg/kg, ig administered through gavage pretreated for 1 hr followed by adjuvant challenge subsequent treatment for 9 days measured alternate days up to 24 days post dose. In kind it is functional, organism-based. In a few lines: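 Female Lewis rats (8 weeks old, 120−140 g) given a single intradermal injection of 0.1 mL CFA (10 mg heat-killed M. tuberculosis per 1 mL paraffin oil) into the right hind paw. Oral gavage in sterile saline 1 h before induction, then daily for the next 9 d. Sacrifice by exsanguination under deep anesthesia 24 d after adjuvant. Spleen, liver and thymus weighed and corrected for body weight (g/100 g). n = 10; one-way ANOVA with Student−Newman−Keuls.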

In assay [5] the test system is Rattus norvegicus. The assay can be described thus: Antiarthritic activity in Wistar rat type-2 collagen-induced arthritis model assessed as reduction in serum anti-type-2 collagen IgG level at 3 mg/kg, ig via gavage administered 10 consecutive days starting from day 20 post type-2 collagen injection by ELISA method. In kind it is functional, organism-based. In a few lines: (§4)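 CIA Wistar rats (chicken CII in BCG/IFA emulsion, intradermal twice 7 d apart) gavaged daily for 10 d from day 20. Serum collected after treatment; anti-CII IgG quantified with a rat anti-CII antibody ELISA kit. n = 10 per group; one-way ANOVA with Student−Newman−Keuls.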
On the technique in general: ELISA stands for enzyme-linked immunosorbent assay.

Assay [6] concerns Rattus norvegicus. As to the kind of experiment: Antiarthritic activity in Wistar rat type-2 collagen-induced arthritis model assessed as reduction in joint tissue TNF-alpha level at 15 mg/kg, ig via gavage administered 10 consecutive days starting from day 20 post type-2 collagen injection by ELISA method. It is filed as functional, organism-based. The procedure, abridged: (§5)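 CIA Wistar rats dosed by gavage daily for 10 d from day 20 post first CII injection. Trunk blood serum stored at −70 °C. Right hind paw joint tissue homogenized at 200 mg/mL in PBS with 50 U/mL aprotinin, then centrifuged at 3000 rpm for 20 min at 4 °C. IL-1β and TNF-α quantified by ELISA kits in serum and supernatant. n = 10; one-way ANOVA with SNK.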

For assay [7], the system named is Rattus norvegicus. As to the kind of experiment: Antiarthritic activity in Lewis rat Freund's adjuvant-induced arthritis model assessed as reduction in arthritis index score at 0.6 mg/kg, ig administered through gavage pretreated for 1 hr followed by adjuvant challenge and subsequent treatment for 9 days measured alternate days up to 24 days post dose. In kind it is functional, organism-based. In a few lines:
as §3

The subject of assay [8] is Rattus norvegicus. As to the kind of experiment: Antiarthritic activity in Lewis rat Freund's adjuvant-induced arthritis model assessed as reduction in mechanical allodynia in contralateral hind paw at 0.6 to 15 mg/kg, ig administered through gavage pretreated for 1 hr followed by adjuvant challenge and subsequent treatment for 9 days measured alternate days up to 24 days post dose. It is filed as functional, organism-based. In a few lines: as §2

For assay [9], the system named is Rattus norvegicus. The assay can be described thus: Antiarthritic activity in Wistar rat type-2 collagen-induced arthritis model assessed as reduction in cartilage degeneration in joints at 15 mg/kg, ig via gavage administered 10 consecutive days starting from day 20 post type-2 collagen injection by hematoxylin and eosin staining based light microscopy. It is filed as functional, organism-based. The procedure, abridged:
as §1

In assay [10] the test system is Rattus norvegicus. The assay can be described thus: Antiarthritic activity in Wistar rat type-2 collagen-induced arthritis model assessed as reduction in bone degeneration at 15 mg/kg, ig via gavage administered 10 consecutive days starting from day 20 post type-2 collagen injection by hematoxylin and eosin staining based light microscopy. It is filed as functional, organism-based. The procedure, abridged: as §1

The subject of assay [11] is Rattus norvegicus. The assay can be described thus: Antiarthritic activity in Wistar rat type-2 collagen-induced arthritis model assessed as reduction in IL-1beta mRNA expression at 15 mg/kg, ig via gavage administered 10 consecutive days starting from day 20 post type-2 collagen injection by qPCR analysis. In kind it is functional, organism-based. The procedure, abridged: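 Male Wistar rats (7 weeks old) given chicken CII (2 mg/mL in 0.1 M acetic acid) emulsified 1:1 in BCG/IFA adjuvant, two intradermal 0.3 mL injections 7 d apart. Gavage in saline daily for 10 d from day 20. Total RNA from ankle synovial tissue homogenate, reverse transcribed, qPCR in triplicate. Fold change vs blank control by 2−ΔΔCt.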
(In general: Quantitative PCR measures a nucleic acid by following its amplification.)

Assay [12] relates to Rattus norvegicus. The assay can be described thus: Antiarthritic activity in Wistar rat type-2 collagen-induced arthritis model assessed as reduction in mechanical allodynia administered as ig via gavage for 10 consecutive days starting from day 20 post type-2 collagen injection. It is filed as functional. In a few lines: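 Male Wistar rats (7 weeks old) immunized with chicken CII in CFA/IFA, two intradermal 0.3 mL injections 7 d apart. Oral gavage in saline for 10 consecutive days starting day 20. Evaluation at baseline, predosing, and on alternate days thereafter: arthritis score; plethysmometer volume averaged over both hind paws; von Frey threshold 1 h post-dose (max 55 g, two repeats 10 min apart). n = 10.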

The subject of assay [13] is Rattus norvegicus. As to the kind of experiment: Antiarthritic activity in Wistar rat type-2 collagen-induced arthritis model assessed as reduction in serum anti-type-2 collagen IgG level at 15 mg/kg, ig via gavage administered 10 consecutive days starting from day 20 post type-2 collagen injection by ELISA method. It is filed as functional, organism-based. The procedure, abridged: as §4

Assay [14] relates to Rattus norvegicus. As to the kind of experiment: Antiarthritic activity in Wistar rat type-2 collagen-induced arthritis model assessed as reduction in bone degradation at 0.6 to 15 mg/kg, ig via gavage administered 10 consecutive days starting from day 20 post type-2 collagen injection by X-ray method. In kind it is functional, organism-based. The procedure, abridged:
as §1

For assay [15], the system named is Rattus norvegicus. As to the kind of experiment: Antiarthritic activity in Wistar rat type-2 collagen-induced arthritis model assessed as reduction in serum IL-1beta level at 3 to 15 mg/kg, ig via gavage administered 10 consecutive days starting from day 20 post type-2 collagen injection by ELISA method. In kind it is functional, organism-based. In a few lines: as §5

For assay [16], the system named is Rattus norvegicus. As to the kind of experiment: Antiarthritic activity in Lewis rat Freund's adjuvant-induced arthritis model assessed as reduction in arthritis index score at 15 mg/kg, ig administered through gavage pretreated for 1 hr followed by adjuvant challenge subsequent treatment for 9 days measured alternate days up to 24 days post dose. In kind it is functional, organism-based. The procedure, abridged:
as §3

Activity calls are given as the source filed them.

For the compound `C=C[C@@]12CN(C)[C@H]3C[C@]14C(=Nc1ccccc14)[C@H]1C[C@@H]2[C@@H]3CO1`, the result in assay [1], in [3], in assay [4], in assay [5], in [6] and in [7] was Active. Also, the result in assay [9], in [10], in assay [11], in [13], in assay [14] and in assay [15] was Active. Besides, in [16], the outcome was Active. Further, the Activity entry in [2] and in assay [12] was “Dose-dependent effect” each time. For the same compound, the outcome in [8] was inactive.

The values above are taken from ChEMBL document CHEMBL4041468, “Effects of Koumine on Adjuvant- and Collagen-Induced Arthritis in Rats” (J Nat Prod, 2016).
